Data taken from ChEMBL document CHEMBL1938274, “Discovery of potent and specific CXCR3 antagonists” (Bioorg Med Chem Lett, 2012).

Assays:
Cytochrome P450 3A4 = Cytochrome P450 3A4 (Homo sapiens, UniProt P08684); assay: Time dependent inhibition of CYP3A4; format: ADME
[1] = biological target: T1, C-X-C chemokine receptor type 3 (Homo sapiens, UniProt P49682); assay: Displacement of [125I]-IP-10 from CXCR3 in presence of 100% human serum
T1 sequence (P49682 whole entry): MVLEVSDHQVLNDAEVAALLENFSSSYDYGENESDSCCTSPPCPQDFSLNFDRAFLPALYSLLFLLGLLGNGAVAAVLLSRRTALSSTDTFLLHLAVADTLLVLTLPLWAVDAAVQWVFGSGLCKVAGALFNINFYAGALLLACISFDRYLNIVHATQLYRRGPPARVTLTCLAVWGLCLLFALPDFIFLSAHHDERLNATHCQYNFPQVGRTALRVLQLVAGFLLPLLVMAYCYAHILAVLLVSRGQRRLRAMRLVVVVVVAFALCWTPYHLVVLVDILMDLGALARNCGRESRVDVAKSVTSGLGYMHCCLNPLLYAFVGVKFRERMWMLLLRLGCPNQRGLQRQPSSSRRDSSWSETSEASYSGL

[2] = biological target: T1, C-X-C chemokine receptor type 3; assay: Displacement of [125I]-IP-10 from CXCR3
PBL [3] = assay: Toxicity in human PBL assessed as chromosomal aberrations at 7.81 to 1000 ug/mL; format: cell-based
Summary of the method: (§1)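 Cultured human peripheral blood lymphocytes exposed at 7.81–1000 μg/mL, with and without S9 metabolic activation; chromosomal aberrations scored.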

[4] = Apparent oral bioavailability in Beagle dog at 2 mg/kg; format: ADME, organism-based, Canis lupus familiaris; conditions: in vivo, read-out: Fapp
[5] = Apparent oral bioavailability in cynomolgus monkey at 2 mg/kg; format: ADME, organism-based, Macaca fascicularis; conditions: in vivo, read-out: Fapp
[6] = Clearance in cynomolgus monkey at 0.5 mg/kg, iv; format: ADME, organism-based, Macaca fascicularis; design: dose 0.5 mg/kg, route intravenous; conditions: in vivo
Summary of the method: (§2)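 Single intravenous dose in 10% N,N-dimethylacetamide, 10% ethanol, 30% propylene glycol, 50% water: 1 mg/kg mouse; 0.5 mg/kg rat, beagle dog, cynomolgus monkey. Plasma clearance also given as percent of hepatic blood flow.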

PBL [7] = assay: Toxicity in human PBL assessed as chromosomal aberrations at 7.81 to 1000 ug/mL in the presence of S9; format: cell-based; summary of the method: as §1
[8] = Apparent oral bioavailability in mouse at 5 mg/kg; format: ADME, organism-based; conditions: in vivo, read-out: Fapp
[9] = Clearance in mouse at 1 mg/kg, iv; format: ADME, organism-based; design: dose 1 mg/kg, route intravenous; conditions: in vivo; summary of the method: as §2
[10] = Clearance in Beagle dog at 0.5 mg/kg, iv; format: ADME, organism-based, Canis lupus familiaris; design: dose 0.5 mg/kg, route intravenous; conditions: in vivo; summary of the method: as §2

Sequence of Cytochrome P450 3A4 (P08684 whole entry): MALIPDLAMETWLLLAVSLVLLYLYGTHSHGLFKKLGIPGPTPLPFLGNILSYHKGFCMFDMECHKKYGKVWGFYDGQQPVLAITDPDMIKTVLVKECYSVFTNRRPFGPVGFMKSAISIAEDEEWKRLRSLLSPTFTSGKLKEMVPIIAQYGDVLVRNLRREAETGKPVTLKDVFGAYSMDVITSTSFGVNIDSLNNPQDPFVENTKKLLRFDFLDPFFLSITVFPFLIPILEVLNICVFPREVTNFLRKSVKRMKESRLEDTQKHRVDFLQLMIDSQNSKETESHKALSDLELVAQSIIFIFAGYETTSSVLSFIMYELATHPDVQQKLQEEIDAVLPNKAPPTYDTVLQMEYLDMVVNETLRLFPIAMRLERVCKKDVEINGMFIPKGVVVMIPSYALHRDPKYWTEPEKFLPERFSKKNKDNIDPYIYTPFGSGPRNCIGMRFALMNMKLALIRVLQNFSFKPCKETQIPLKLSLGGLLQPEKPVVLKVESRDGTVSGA

| SMILES | TDI (Cytochrome P450 3A4) | IC50 [1] | IC50 [2] | Activity (PBL [3]) | bioavailability [4] | bioavailability [5] | clearance [6] | Activity (PBL [7]) | bioavailability [8] | clearance [9] | clearance [10] |
| --- | --- | --- | --- | --- | --- | --- | --- | --- | --- | --- | --- |
| CCOc1ccc(-n2c([C@@H](C)N(CCS(=O)(=O)CC)C(=O)Cc3ccc(F)c(C(F)(F)F)c3)nc3ncccc3c2=O)cc1 | Not Active |  |  |  |  |  |  |  |  |  |  |
| CCOc1ccc(-n2c([C@@H](C)N(Cc3ccc[n+]([O-])c3)C(=O)Cc3ccc(OC(F)(F)F)cc3)nc3ncccc3c2=O)cc1 |  | 14 nM | 7 nM |  |  |  |  |  |  |  |  |
| C[C@H](c1nc2ncccc2c(=O)n1-c1ccc(C#N)cc1)N(CC1CCS(=O)(=O)CC1)C(=O)Cc1ccc(F)c(C(F)(F)F)c1 |  | 12 nM | 8 nM | Non-toxic | 1.6% | 1% | 21.7 mL/min/kg | Non-toxic | 17% | 8.17 mL/min/kg | 8.33 mL/min/kg |
| C[C@H](c1nc2ncccc2c(=O)n1-c1ccc(C#N)cc1)N(CCS(C)(=O)=O)C(=O)Cc1ccc(F)c(C(F)(F)F)c1 |  | 29 nM | 13 nM | Toxic |  |  |  | Toxic |  |  |  |
| C[C@H](c1nc2ncccc2c(=O)n1-c1ccc(C#N)cc1)N(CC1CCS(=O)(=O)CC1)C(=O)Cc1ccc(C(F)(F)F)c(F)c1 |  | 15 nM | 7 nM | Toxic |  |  |  | Toxic |  |  |  |
